“And” between values parts separate entries of the source, which are not always exact repeats. Equal values may be shown once.
Legend:
HEK-293T = experiment: Multiplex assay against HEK293T; type: toxicity, cell-based; settings: human, number of replicates 2
In short: (§1)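 Values for tubulin, mitochondrial-mass and membrane-permeability phenotypes are per cents of cells with healthy nuclei. These cells were identified by CellPathfinder machine-learning gating of live cells that had been stained at seeding with Hoechst33342, BioTracker Green Microtubule Cytoskeleton Dye, MitoTracker Red and Annexin V Alexa Fluor 680 and imaged on a CQ1 microscope at 37°C and 5% CO2 after compound addition. The gating first set Hoechst high-intensity objects apart from normal cells, then split normal cells into healthy, pyknosed or fragmented nuclei, and pyknosed cells into mitotic or apoptotic.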

Fibroblast = experiment: Multiplex assay against human fibroblast; type: toxicity, cell-based; settings: number of replicates 2; in short: as §1
[1] = 24 h, 10 µM, compound concentration 10 uM
[2] = 48 h, 1 µM, compound concentration 1 uM
[3] = 48 h, 10 µM, compound concentration 10 uM
[4] = 12 h, 1 µM, compound concentration 1 uM
[5] = 12 h, 10 µM, compound concentration 10 uM
[6] = 24 h, 1 µM, compound concentration 1 uM

## COc1cc(OC)cc(-c2cc3cnc(N)nc3nc2NC(=O)NC(C)(C)C)c1
HEK-293T; [1]
  Population Mitotic Cells (%): 47% and 59% and 51%
  Population Normal (%): 91% and 90%
  Population Pyknosed Nuclei (%): 9% and 6% and 10%
  Population Tubulin-Different-Phenotype (%): 30% and 35% and 38% and 33%
  Total Cell Count: 797 and 901 and 1521 and 1236
HEK-293T; [2]
  Population Apoptotic (%): 16% and 24% and 25% and 17%
  Population Fragmented Nuclei (%): 13% [middle of 4 runs]
  Population Healthy Nuclei (%): 75% and 84% and 83% and 86%
  Population Hoechst High Intensity Objects (%): 8% and 7% and 10%
  Population Membrane Permeable-Phenotype (%): 6% and 3% and 4% and 2%
  Population Mitochondria Different-Phenotype (%): 0%
  Population Mitotic Cells (%): 83% and 75% and 82%
  Population Normal (%): 91% and 92% and 89%
  Population Pyknosed Nuclei (%): 2% and 3% and 4%
  Population Tubulin-Different-Phenotype (%): 12% and 9% and 13% and 16%
  Total Cell Count: 3190 and 2284 and 2394 and 1901
HEK-293T; [3]
  Population Apoptotic (%): 28% and 21% and 14%
  Population Fragmented Nuclei (%): 14% [middle of 4 runs]
  Population Healthy Nuclei (%): 85% and 87% and 73% and 82%
  Population Hoechst High Intensity Objects (%): 9% and 10%
  Population Membrane Permeable-Phenotype (%): 4% and 5% and 2%
  Population Mitochondria Different-Phenotype (%): 0% and 1%
  Population Mitotic Cells (%): 71% and 78% and 85%
  Population Normal (%): 90% and 89%
  Population Pyknosed Nuclei (%): 3% and 2%
  Population Tubulin-Different-Phenotype (%): 15% and 18% and 20%
  Total Cell Count: 1964 and 1991 and 3775 and 2773
Fibroblast; [4]
  Population Apoptotic (%): 28% and 48% and 41% and 34%
  Population Fragmented Nuclei (%): 10% and 16% and 6% and 8%
  Population Healthy Nuclei (%): 72% and 62% and 76% and 70%
  Population Hoechst High Intensity Objects (%): 0% and 11%
  Population Membrane Permeable-Phenotype (%): 7% and 6% and 5%
  Population Mitochondria Different-Phenotype (%): 2% and 0%
  Population Mitotic Cells (%): 71% and 51% and 58% and 65%
  Population Normal (%): 100% and 88%
  Population Pyknosed Nuclei (%): 17% and 20% and 16%
  Population Tubulin-Different-Phenotype (%): 18% and 11% and 9% and 8%
  Total Cell Count: 258 and 266 and 187 and 224
Fibroblast; [5]
  Population Apoptotic (%): 50% and 26% and 38% and 34%
  Population Fragmented Nuclei (%): 8% and 9% and 14% and 12%
  Population Healthy Nuclei (%): 60% and 67% and 71% and 66%
  Population Hoechst High Intensity Objects (%): 0%
  Population Membrane Permeable-Phenotype (%): 4% and 5%
  Population Mitochondria Different-Phenotype (%): 0% and 1%
  Population Mitotic Cells (%): 50% and 73% and 61% and 65%
  Population Normal (%): 100% and 99%
  Population Pyknosed Nuclei (%): 23% [middle of 4 runs]
  Total Cell Count: 176 and 182 and 232 and 229
Fibroblast; [6]
  Population Apoptotic (%): 54% and 53% and 55%
  Population Fragmented Nuclei (%): 8% and 21% and 10%
  Population Healthy Nuclei (%): 74% and 57% and 71% and 65%
  Population Hoechst High Intensity Objects (%): 0% and 13%
  Population Membrane Permeable-Phenotype (%): 4% and 6% and 5%
  Population Mitochondria Different-Phenotype (%): 0% and 1%
  Population Mitotic Cells (%): 45% and 46% and 44%
  Population Normal (%): 99% and 86% and 100%
  Population Pyknosed Nuclei (%): 17% and 21% and 24%
  Population Tubulin-Different-Phenotype (%): 12% [middle of 4 runs]
  Total Cell Count: 260 and 192 and 201
Fibroblast; [1]
  Population Apoptotic (%): 57% and 48% and 65% and 58%
  Population Fragmented Nuclei (%): 11% and 13% and 16% and 18%
  Population Healthy Nuclei (%): 63% and 67% and 70% and 66%
  Population Hoechst High Intensity Objects (%): 0%
  Population Membrane Permeable-Phenotype (%): 5% and 1% and 4%
  Population Mitochondria Different-Phenotype (%): 0% and 1%
  Population Mitotic Cells (%): 42% and 51% and 34% and 41%
  Population Normal (%): 100% and 99%
  Population Pyknosed Nuclei (%): 25% and 18% and 13% and 15%
  Total Cell Count: 187 and 175 and 231 and 236
Fibroblast; [2]
  Population Apoptotic (%): 70% and 65% and 60% and 68%
  Population Fragmented Nuclei (%): 10% and 18% and 12% and 15%
  Population Healthy Nuclei (%): 75% and 63% and 65%
  Population Hoechst High Intensity Objects (%): 0% and 18%
  Population Membrane Permeable-Phenotype (%): 2% and 10% and 8% and 6%
  Population Mitochondria Different-Phenotype (%): 0%
  Population Mitotic Cells (%): 29% and 34% and 40% and 31%
  Population Normal (%): 100% and 81%
  Population Pyknosed Nuclei (%): 13% and 17% and 12% and 19%
  Population Tubulin-Different-Phenotype (%): 7% and 10% and 9% and 6%
  Total Cell Count: 266 and 238 and 205 and 226
Fibroblast; [3]
  Population Apoptotic (%): 74% and 66% and 75% and 69%
  Population Fragmented Nuclei (%): 13% and 10% and 16% and 18%
  Population Healthy Nuclei (%): 65% and 67% and 71% and 69%
  Population Hoechst High Intensity Objects (%): 0%
  Population Membrane Permeable-Phenotype (%): 8% and 0% and 5% and 4%
  Population Mitochondria Different-Phenotype (%): 1% and 0%
  Population Mitotic Cells (%): 25% and 33% and 24% and 30%
  Population Normal (%): 100%
  Population Pyknosed Nuclei (%): 20% and 22% and 12%
  Total Cell Count: 190 and 176 and 237 and 215
